From ChEMBL document CHEMBL1687928, “Discovery, optimization, and pharmacological characterization of novel heteroaroylphenylureas antagonists of C-C chemokine ligand 2 function” (J Med Chem, 2011)
Converted amounts (≈) assume the structure as drawn. The source made the active and inactive calls. The rule behind the calls is not given here.

What was measured:
[1] = biological target: T1, C-X-C chemokine receptor type 1 (Homo sapiens) (UniProt P25024); type: cell-based; conditions: neutrophils
T1 sequence (whole entry): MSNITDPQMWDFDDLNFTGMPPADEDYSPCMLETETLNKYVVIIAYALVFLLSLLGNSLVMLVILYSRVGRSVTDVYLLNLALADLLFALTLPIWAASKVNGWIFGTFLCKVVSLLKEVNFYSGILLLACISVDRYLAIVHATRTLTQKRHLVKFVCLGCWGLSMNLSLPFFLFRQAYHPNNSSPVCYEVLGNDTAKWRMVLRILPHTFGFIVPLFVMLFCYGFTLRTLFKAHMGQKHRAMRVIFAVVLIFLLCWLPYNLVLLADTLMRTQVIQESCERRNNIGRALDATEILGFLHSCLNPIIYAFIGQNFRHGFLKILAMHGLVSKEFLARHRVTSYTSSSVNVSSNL

[2] = Aqueous solubility of the compound at pH 1.2; type: physicochemical
THP-1 = assay: Cytotoxicity against human THP1 cells; type: cell-based
[3] = biological target: C-C chemokine receptor type 2 (Homo sapiens) (UniProt P41597); type: cell-based; conditions: THP-1
Sequence of C-C chemokine receptor type 2 (Homo sapiens) (P41597 whole entry, looked up): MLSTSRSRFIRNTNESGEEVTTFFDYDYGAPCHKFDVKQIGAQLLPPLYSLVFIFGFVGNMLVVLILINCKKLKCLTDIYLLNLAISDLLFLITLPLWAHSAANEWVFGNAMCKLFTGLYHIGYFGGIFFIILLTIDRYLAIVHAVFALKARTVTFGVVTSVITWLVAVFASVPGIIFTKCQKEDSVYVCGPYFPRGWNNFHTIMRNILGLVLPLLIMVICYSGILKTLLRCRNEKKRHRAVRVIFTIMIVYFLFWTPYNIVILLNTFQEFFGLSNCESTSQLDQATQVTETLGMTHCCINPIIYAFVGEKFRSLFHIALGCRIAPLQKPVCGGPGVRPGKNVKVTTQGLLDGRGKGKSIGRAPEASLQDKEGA

[4] = biological target: C-C chemokine receptor type 2 (Homo sapiens) (UniProt P41597); type: cell-based; conditions: HEK293
[5] = biological target: T2, C-X-C chemokine receptor type 2 (Homo sapiens) (UniProt P25025); type: cell-based; conditions: neutrophils
T2 sequence (whole entry): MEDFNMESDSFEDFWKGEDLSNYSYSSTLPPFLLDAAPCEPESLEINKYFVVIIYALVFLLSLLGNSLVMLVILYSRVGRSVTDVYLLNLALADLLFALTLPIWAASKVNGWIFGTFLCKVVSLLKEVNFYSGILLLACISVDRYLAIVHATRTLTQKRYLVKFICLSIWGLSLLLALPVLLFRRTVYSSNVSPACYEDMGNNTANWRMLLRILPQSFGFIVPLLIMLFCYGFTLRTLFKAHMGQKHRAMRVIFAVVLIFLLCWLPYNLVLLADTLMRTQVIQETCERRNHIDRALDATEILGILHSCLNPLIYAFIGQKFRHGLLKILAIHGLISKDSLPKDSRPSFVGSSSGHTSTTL

[6] = biological target: T3, C5a anaphylatoxin chemotactic receptor 1 (Homo sapiens) (UniProt P21730); type: cell-based; conditions: CHO
T3 sequence (whole entry): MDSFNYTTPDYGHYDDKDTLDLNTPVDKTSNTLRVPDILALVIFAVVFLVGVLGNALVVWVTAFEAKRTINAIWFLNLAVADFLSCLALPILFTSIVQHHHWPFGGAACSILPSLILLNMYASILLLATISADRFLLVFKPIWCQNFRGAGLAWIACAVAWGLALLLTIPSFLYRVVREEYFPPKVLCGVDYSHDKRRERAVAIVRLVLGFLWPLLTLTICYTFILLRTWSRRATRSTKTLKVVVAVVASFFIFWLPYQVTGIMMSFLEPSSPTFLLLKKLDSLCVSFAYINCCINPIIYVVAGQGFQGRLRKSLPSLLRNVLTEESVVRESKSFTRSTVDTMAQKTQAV

[7] = Aqueous solubility of the compound at pH 7.4; type: physicochemical
[8] = biological target: C-C chemokine receptor type 2 (Homo sapiens) (UniProt P41597); assay: Antagonist activity at CCR2 in human THP1 cells assessed as inhibition of CCL2-induced calcium flux at 50 uM; type: functional, cell-based; conditions: THP-1
Outline: (§1)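 THP-1 cells in serum-free RPMI 1640 were loaded with 3 μM Fluo-3AM plus 0.1% F127 for 30 min at 37 °C. After washing, cells were resuspended at 5 × 10^6 cells/mL and kept at room temperature. They were pretreated 30 min with compound or DMSO, then stimulated with 100 ng/mL hCCL2. Fluorescence was read by flow cytometry at baseline for 15 s, then from 20 to 120 s. Inhibition is given as % of DMSO control.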

[9] = biological target: C-C chemokine receptor type 2 (Homo sapiens) (UniProt P41597); assay: Antagonist activity at CCR2 in human THP1 cells assessed as inhibition of CCL2-induced calcium flux; type: functional, cell-based; conditions: THP-1; outline: as §1

With Cc1nn(C)c2ncc(C(=O)NC(=O)Nc3ccc(F)c(C(F)(F)F)c3)cc12 the Activity [1] was “inactive”, the solubility [2] was 3.9 µg/mL (≈ 9.87 µM) and the CC50 (THP-1) was greater than 50 µM. The Activity [3] was “inactive”, the Activity [4] was “inactive” and the Activity [5] was “inactive”. The Activity [6] was “inactive” and the solubility [7] was 5 µg/mL (≈ 12.6 µM).
In the case of O=C(NC(=O)c1ccc2c(c1)OCO2)Nc1ccc(O)c(Cl)c1, the Activity [8] was “Active”, the Activity [9] was “Dose-dependent effect” and the CC50 (THP-1) was greater than 50 µM. The Activity [3] was “inactive” and the Activity [4] was “inactive”.
